Measured values from article PMC3710193 (Journal of immunology (Baltimore, Md. : 1950), 2011).
pKd: −log10 of the molar value. Several values for one entry are separate records, joined by “and”; a condition that tells them apart may be missing. Equal entries are not always repeated.

Tests used:
Vβ7 NKT TCR / CD1d-Ag = experiment: SPR of Vβ7 NKT TCR binding to glycolipid-loaded CD1d; design: species or system mouse
Outline: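 Refolded mouse Vα14-Vβ7 NKT TCR flowed over glycolipid-loaded mouse CD1d (baculovirus-expressed, BirA/His-tagged) captured on streptavidin chips; CD1d-endogenous lipid surface subtracted. 25°C, HEPES buffer pH 7.4, 150 mM NaCl, 0.005% P20. Kinetics: 300–500 RU, 0.19–25 μM, 50 μl/min for 60 s, 1:1 Langmuir fit, duplicate. Steady-state: 2000 RU, 0.039–40 μM, 5 μl/min for 90 s, one-site fit.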

spleen NKT cells [1] = experiment: Intracellular cytokine staining for IFN-γ in spleen NKT cells at 8 hours; assay type: cell-based, C57BL/6 mice; conditions: highest dose 100 ng/ml, ICS
Outline: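 Splenocytes from C57BL/6 mice (5×10^5/well) were cultured 8 hr with test glycolipid (100, 10, 1 ng/ml), with Golgistop for the final 4 hr. Four replicate wells were pooled per determination. Cells were surface-stained with glycolipid-loaded CD1d tetramer-PE and anti-TCR-β, fixed, permeabilised and stained for intracellular IFN-γ. Mean ± SEM of three experiments, each the mean of duplicate cultures.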

[2] = target: T1, Vβ8.2 NKT TCR (Vα14-Vβ8.2) / CD1d-Ag (Mus musculus, UniProt P11609+Z9CWY5XBV8); experiment: SPR of Vβ8.2 NKT TCR binding to glycolipid-loaded CD1d; conditions: for ka / kd: SPR kinetic experiment, 25°C, 1:1 Langmuir model
T1 sequence (P11609 22-305 limits assumed): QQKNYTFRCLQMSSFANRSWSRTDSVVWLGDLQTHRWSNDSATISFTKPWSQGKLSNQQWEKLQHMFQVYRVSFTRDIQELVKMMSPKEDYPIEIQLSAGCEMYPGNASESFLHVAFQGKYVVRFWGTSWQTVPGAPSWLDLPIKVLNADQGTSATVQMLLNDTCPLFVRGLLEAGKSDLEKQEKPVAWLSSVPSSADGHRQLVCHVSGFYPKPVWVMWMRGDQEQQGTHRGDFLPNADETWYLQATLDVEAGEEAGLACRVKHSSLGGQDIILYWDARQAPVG
T1 sequence (P01887 21-119): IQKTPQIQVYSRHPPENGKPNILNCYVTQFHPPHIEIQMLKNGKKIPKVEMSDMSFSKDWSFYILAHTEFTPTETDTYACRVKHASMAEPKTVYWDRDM

spleen NKT cells [3] = experiment: CFSE proliferation assay of spleen NKT cells; assay type: cell-based, C57BL/6 mice; conditions: 72 hr, 100, 10 and 1 ng/ml
spleen cells = experiment: Cytometric bead array of 72 hr splenocyte culture supernatants; assay type: cell-based, C57BL/6 mice; conditions: 72 hr spleen cell cultures, CBA
Outline: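 C57BL/6 splenocytes (5×10^5/well) pulsed with test glycolipid at 100, 10 or 1 ng/ml and cultured overnight. Medium was then replaced without further glycolipid, and supernatants were harvested at 72 hr. Mean ± SEM of three independent experiments (IL-10: two), each the mean of duplicate cultures.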

NKT cells = experiment: In vivo stimulation of NKT cells, serum cytokines by cytometric bead array; design: species or system mice; conditions: 1 μg i.p.
Outline: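 Mice received 1 μg test glycolipid i.p. in 200 μL PBS. Serum was collected at 2 and 24 hr, and IFN-γ and IL-4 were quantified by cytometric bead array. Ratio taken as serum IFN-γ at 24 hr over IL-4 at 2 hr. Results combine three independent experiments, 10 mice per group.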

[4] = Vβ7 TCR, SPR kinetic experiment, 25°C, 1:1 Langmuir model

Structure (SMILES)	ka (Vβ7 NKT TCR / CD1d-Ag; [4]) [M⁻¹ s⁻¹]	kd (Vβ7 NKT TCR / CD1d-Ag; [4]) [s⁻¹]	IFN-γ+ NKT cells (spleen NKT cells [1])	ka ([2]; Vβ8.2 TCR)	kd ([2]; Vβ8.2 TCR)	pKd ([2]; affinity (KD(eq)), Vβ8.2 NKT TCR, response at equilibrium)	NKT TCR affinity relative to CD1d-α-GalCer interaction (fold lower) (Vβ7 NKT TCR / CD1d-Ag; Vβ7 NKT TCR)	NKT cell proliferation (in words) (spleen NKT cells [3])	cytokine amounts, fold lower compared to α-GalCer (spleen cells)	pKd ([2]; KD(eq), Vβ8.2 TCR, steady-state affinity determined in separate experiment)	NKT TCR affinity relative to CD1d-α-GalCer interaction (fold lower) ([2]; Vβ8.2 NKT TCR)	ratio of peak IFN-γ response (24 hours) to peak IL-4 response (2 hours) (NKT cells; serum)	serum IFN-γ production in vivo compared to α-GalCer (NKT cells; serum at 2 and 24 hr)	serum IL-4 production in vivo compared to α-GalCer (NKT cells; serum at 2 and 24 hr)
CCCCCCCCCCCCCCCCCCCCCCCCCC(=O)N[C@@H](CO[C@H]1O[C@H](CO)[C@H](O)[C@H](O)[C@H]1O)[C@H](O)[C@H](O)CCCCCCCCCCCCCC [α-GalCer, α-galactosylceramide, reference compound]	231000 ± 31500	0.09 ± 0.003	approximately 25%	162000 M⁻¹ s⁻¹ and 162000 ± 9500 M⁻¹ s⁻¹	0.02 s^−1 and 0.02 ± 4.5×10^−4 s^−1	6.52	–	–	–	–	–	–	–	–
CCCCCCCCCCCCCCCCCCCCCCCCCC(=O)N[C@@H](CC[C@H]1O[C@H](CO)[C@H](O)[C@H](O)[C@H]1O)[C@H](O)[C@H](O)CCCCCCCCCCCCCC [α-C-GalCer]	–	–	~ 12%	225000 M⁻¹ s⁻¹ and 225000 ± 41000 M⁻¹ s⁻¹	0.29 s⁻¹ and 0.29 ± 0.02 s⁻¹	–	approximately 10 fold	little difference in the proliferative response	2–5 fold	~5.70 and 5.70	approximately 10 fold	Th1-like bias	lower amounts	lower amounts
